Source: ChEMBL document CHEMBL2440067, “Novel 3-nitro-1H-1,2,4-triazole-based piperazines and 2-amino-1,3-benzothiazoles as antichagasic agents” (Bioorg Med Chem, 2013)

Experiments:
[1] = test system: L6; assay: Cytotoxicity against rat L6 cells after 72 hrs by Alamar blue assay; assay type: cell-based; settings: L6, 72 h
Summary of the method: (§1)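 96-well plate growth-inhibition format. Targets were T. b. rhodesiense bloodstream trypomastigotes, T. cruzi Tulahuen C4 amastigotes inside L6 rat skeletal myoblasts, axenically cultured L. donovani MHOM-ET-67/L82 amastigotes, and L6 cells alone for cytotoxicity.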

[2] = test system: Trypanosoma cruzi; assay: Ratio of banznidazole IC50 to compound IC50 for Trypanosoma cruzi Tulahuen C4 amastigotes; assay type: functional
[3] = Selectivity index, ratio of IC50 for rat L6 cells to IC50 for Leishmania donovani MHOM-ET-67/L82 amastigotes; assay type: toxicity, cell-based; settings: read-out: Ratio IC50
Summary of the method: (§2)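 SI is the L6 myoblast IC50 divided by the IC50 against the parasite named. IC50s come from 96-well dose-response curves, each the mean of two independent assays.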

[4] = test system: Leishmania donovani; assay: Antimicrobial activity against Leishmania donovani MHOM-ET-67/L82 amastigotes after 72 hrs by Alamar blue assay; assay type: functional, organism-based; settings: MHOM-ET-67/L82, 72 h; summary of the method: as §1
[5] = Selectivity index, ratio of IC50 for rat L6 cells to IC50 for Trypanosoma cruzi Tulahuen C4 amastigotes; assay type: toxicity, cell-based; settings: read-out: Ratio IC50; summary of the method: as §2
[6] = test system: Trypanosoma cruzi; assay: Antimicrobial activity against Trypanosoma cruzi Tulahuen C4 amastigotes infected in rat L6 cells after 96 hrs by beta-galactosidase reporter gene assay; assay type: functional, organism-based; settings: Tulahuen C4, L6, 96 h; summary of the method: as §1
[7] = Selectivity index, ratio of IC50 for rat L6 cells to IC50 for blood stream form of Trypanosoma brucei rhodesiense STIB 900; assay type: toxicity, cell-based; settings: read-out: Ratio IC50; summary of the method: as §2
[8] = test system: Trypanosoma brucei rhodesiense; assay: Antimicrobial activity against blood stream form of Trypanosoma brucei rhodesiense STIB 900 after 72 hrs by Alamar blue assay; assay type: functional, organism-based; settings: STIB 900, 72 h; summary of the method: as §1
[9] = Prodrug conversion assessed as Trypanosoma brucei brucei recombinant his-tagged nitroreductase-mediated NADH oxidization by spectrophotometric analysis; assay type: ADME; settings: isolated protein

| SMILES | IC50 [6] | IC50 [8] | Drug metabolism [9] | IC50 [1] | Ratio IC50 [2] | selectivity ratio [3] | IC50 [4] | selectivity ratio [5] | selectivity ratio [7] |
| --- | --- | --- | --- | --- | --- | --- | --- | --- | --- |
| O=[N+]([O-])c1ncn(CCCN2CCN(c3ccncc3)CC2)n1 | 8800 nM | 1.34 µM | – | 154 µM | 0.2 | < 1 | > 315 µM | 17.5 | 115 |
| Cl.O=C(C1CC1)N1CCN(CCCn2cnc([N+](=O)[O-])n2)CC1 | 4700 nM | 15.6 µM | – | 203 µM | 0.3 | < 1 | > 290 µM | 43.1 | 13 |
| O=[N+]([O-])c1nccn1CCCNc1nc2ccc(Cl)cc2s1 | 3230 nM | 7.61 µM | – | 49.5 µM | 0.6 | 11.6 | 4.27 µM | 15.3 | 6.5 |
| O=[N+]([O-])c1nccn1CCCNc1nc2ccccc2s1 | 4880 nM | 52.5 µM | – | 176 µM | 0.4 | 15.4 | 11.4 µM | 36.1 | 3.4 |
| Cl.Cl.O=[N+]([O-])c1ncn(CCCN2CCN(Cc3ccc(C(F)(F)F)cc3)CC2)n1 | – | – | 420 nmol/min/mg | – | 4.6 | – | – | – | – |
| Cl.Cl.O=[N+]([O-])c1ncn(CCCCN2CCN(Cc3ccc(C(F)(F)F)cc3)CC2)n1 | – | – | 364 nmol/min/mg | – | 3.8 | – | – | – | – |
| Cl.Cl.O=[N+]([O-])c1ncn(CCCN2CCN(c3ccc(C(F)(F)F)cc3)CC2)n1 | – | – | 788 nmol/min/mg | – | 39.2 | – | – | – | – |
| COc1ccc(N2CCN(CCCn3ccnc3[N+](=O)[O-])CC2)cc1.Cl.Cl | 34400 nM | 62.4 µM | – | 137 µM | 0.1 | < 1 | 186 µM | 4 | 2.2 |
| Cl.Cl.Cl.Cl.O=[N+]([O-])c1nccn1CCCN1CCN(Cc2ccc(Cl)c(Cl)c2)CC1 | 9400 nM | 10.7 µM | – | 79.2 µM | 0.2 | < 1 | 150 µM | 8.4 | 7.4 |
| O=C(Cn1ccnc1[N+](=O)[O-])NCc1ccccc1 [BENZNIDAZOLE] | – | – | 218 nmol/min/mg | – | – | – | – | – | – |
| CC1CS(=O)(=O)CCN1/N=C/c1ccc([N+](=O)[O-])o1 (centres undefined) [NIFURTIMOX] | – | – | 74 nmol/min/mg | – | – | – | – | – | – |

Further lines, with some results ahead:

| IC50 [6] | IC50 [8] | Drug metabolism [9] | SMILES | IC50 [1] | Ratio IC50 [2] | selectivity ratio [3] | IC50 [4] | selectivity ratio [5] | selectivity ratio [7] |
| --- | --- | --- | --- | --- | --- | --- | --- | --- | --- |
| 59 nM | 0.204 µM | – | O=[N+]([O-])c1ncn(CCCNc2nc3ccc(Cl)cc3s2)n1 | 102 µM | 26.6 | 22.7 | 4.49 µM | 1720 | 500 |
| 566 nM | 0.954 µM | – | O=[N+]([O-])c1ncn(CCCNc2nc3ccccc3s2)n1 | 162 µM | 3.6 | 8.1 | 20 µM | 287 | 170 |
| 142 nM | 0.355 µM | – | O=[N+]([O-])c1ncn(CCCCNc2nc3ccc(Cl)cc3s2)n1 | 44.5 µM | 14.4 | 10.9 | 4.1 µM | 314 | 126 |
| 1750 nM | 3.87 µM | – | O=[N+]([O-])c1nccn1CCCCNc1nc2ccc(Cl)cc2s1 | 43 µM | 1.2 | 5.5 | 7.3 µM | 24.6 | 11.1 |
| 286 nM | 0.78 µM | – | Cl.Cl.Cl.Cl.O=[N+]([O-])c1ncn(CCCN2CCN(Cc3ccc(Cl)c(Cl)c3)CC2)n1 | 33.5 µM | 7.1 | 1.4 | 23.9 µM | 117 | 42.9 |
| 419 nM | 23.9 µM | – | Cc1ccc(N2CCN(CCCn3cnc([N+](=O)[O-])n3)CC2)cc1.Cl.Cl | 121 µM | 3.7 | < 1 | 173 µM | 289 | 5.1 |
| 828 nM | 10.5 µM | – | Cl.Cl.N#Cc1ccccc1N1CCN(CCCn2cnc([N+](=O)[O-])n2)CC1 | 113 µM | 2.5 | < 1 | 180 µM | 137 | 10.8 |
| 556 nM | 35.6 µM | – | COc1ccc(N2CCN(CCCn3cnc([N+](=O)[O-])n3)CC2)cc1.Cl.Cl | 125 µM | 2.8 | < 1 | > 239 µM | 224 | 3.5 |
| 1680 nM | 49.6 µM | – | Cl.Cl.O=[N+]([O-])c1ncn(CCCN2CCN(c3ncccn3)CC2)n1 | > 100 µM | 0.9 | 1 | > 100 µM | 152 | 5.2 |
| 848 nM | 35.6 µM | – | Cl.Cl.O=[N+]([O-])c1ncn(CCCN2CCN(c3ccccn3)CC2)n1 | 153 µM | 1.9 | < 1 | > 315 µM | 180 | 4.3 |
| 48 nM | 0.231 µM | – | Cl.Cl.Cl.Cl.O=[N+]([O-])c1ncn(CCCN2CCN(c3ccc(Cl)c(Cl)c3)CC2)n1 | 41.7 µM | 32.7 | 3.7 | 11.3 µM | 868 | 180 |
